Data reported in PubChem BioAssay.
Active and inactive are the calls of the source.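 How the source made its calls, unless noted: active means compounds giving at least 50% inhibition in the cell-based MKP-3 phosphatase rescue imaging test; inactive means the rest.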

Tests used:
[1] = inhibitors of TNFa-induced NFkB p65 translocation, primary screen, imaging, HUVEC, MLSMR starter and 10KST1 sets (AID 438;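 active means inhibition above 20% together with a positive visual image hit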;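 further: compound added about 3h40 before a 20 min TNFalpha stimulation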;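 on inhibition: signal is the nuclear over cytoplasmic p65 intensity ratio per well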); conditions: HUVEC TNFa-induced p65 nuclear translocation; cell count: measured here: nuclei count (cytotoxicity indicator), at 2.08 µM; inhibition: at 2 µM, stronger effect = higher value, 0% TNFa-plus-vehicle, 100% no-TNFa wells
[2] = inhibitors of E-selectin induction by TNFa, primary screen, imaging, HUVEC, immunofluorescence, MLSMR starter and 10KST1 sets (AID 487;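 active means visually confirmed hit in the image check and inhibition above 20%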;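 on inhibition: signal is fraction of cell area covered by stained E-selectin grains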;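 on nuclei count: 100% = median nuclei count of all wells on the same plate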); conditions: HUVEC TNFalpha-induced E-selectin immunofluorescence imaging, at 2 µM; inhibition: stronger effect = higher value; nuclei count: measured here: cell number, toxicity
[3] = DUSP6 inhibitors restoring Erk phosphorylation by chemical complementation, primary imaging in DUSP6-transfected HeLa (AID 609); conditions: HeLa MKP-3 transfected, phospho-Erk imaging KS statistic, at 10 µM, cells stimulated with TPA for 15 min;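 on inhibition: phospho-Erk level distribution per well compared with pooled transfected vehicle control wells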
[4] = molecular target: Dual specificity protein phosphatase 6 (Homo sapiens) (UniProt Q16828); test: as above; conditions: HeLa MKP-3 transfected, phospho-Erk imaging KS statistic; at 10 µM; stronger effect = higher value; cells stimulated with TPA for 15 min
Dual specificity protein phosphatase 6 (Homo sapiens), sequence (Q16828 whole entry, looked up): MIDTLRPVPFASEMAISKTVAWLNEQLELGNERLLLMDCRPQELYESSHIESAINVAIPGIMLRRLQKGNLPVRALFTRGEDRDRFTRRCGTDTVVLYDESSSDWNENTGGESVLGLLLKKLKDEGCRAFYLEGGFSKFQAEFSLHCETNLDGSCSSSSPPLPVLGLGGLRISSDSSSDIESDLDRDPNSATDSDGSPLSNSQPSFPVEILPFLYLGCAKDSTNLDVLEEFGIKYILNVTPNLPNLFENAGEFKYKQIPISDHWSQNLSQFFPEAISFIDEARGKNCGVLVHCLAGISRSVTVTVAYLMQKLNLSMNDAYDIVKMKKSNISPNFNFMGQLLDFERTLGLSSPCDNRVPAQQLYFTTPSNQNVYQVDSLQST

[5] = molecular target: Voltage-gated potassium channel subunit beta-2 (Rattus norvegicus) (UniProt P62483); test: KvBeta enzyme negative modulators, primary screen, biochemical, NADPH fluorescence (AID 622;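 active means fluorescence slope higher than the sample average by over 3 SD, cut at about -0.22 in these data, passing the limit was not always enough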;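 further: slope of raw intensity against log time taken from 70 to 1610 s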); conditions: recombinant KvBeta, 4-cyanobenzaldehyde reduction, at 10 µM, stronger effect = higher value
Voltage-gated potassium channel subunit beta-2 (Rattus norvegicus), sequence (P62483 whole entry, looked up): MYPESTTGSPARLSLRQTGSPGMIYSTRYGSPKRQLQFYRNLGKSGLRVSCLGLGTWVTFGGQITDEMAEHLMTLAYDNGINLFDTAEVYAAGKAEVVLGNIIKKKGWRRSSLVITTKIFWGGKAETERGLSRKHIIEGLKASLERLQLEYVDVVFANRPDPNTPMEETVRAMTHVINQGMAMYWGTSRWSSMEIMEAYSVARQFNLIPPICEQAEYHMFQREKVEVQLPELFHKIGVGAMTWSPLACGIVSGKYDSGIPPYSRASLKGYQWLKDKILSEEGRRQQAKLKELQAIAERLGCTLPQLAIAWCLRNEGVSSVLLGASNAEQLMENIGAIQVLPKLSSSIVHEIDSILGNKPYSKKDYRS

[6] = molecular target: Voltage-gated potassium channel subunit beta-2 (Rattus norvegicus) (UniProt P62483); test: KvBeta positive modulators, primary screen, biochemical, NADPH fluorescence (AID 623;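 active means NADPH fluorescence slope more negative than the mean of all samples by about 3 SD, 99.7% confidence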;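 further: fluorescence intensity change per second fitted from 20 to 320 s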); conditions: Recombinant KvBeta, NADPH fluorescence decrease slope, 10 min; at 10 µM; stronger effect = lower value
[7] = molecular target: Alpha-2C adrenergic receptor (Homo sapiens) (UniProt P18825); test: modulators of alpha2C/GIRK thallium flux, primary screen, cell-based, HEK293 alpha2C/GIRK1/2 (AID 624;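 active means fluorescence slope after compound addition differing from the mean of all screened samples at 99.7% confidence, in either direction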;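 further: slope of fluorescence ratio to pre-addition baseline per second over 15 to 24 s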); conditions: thallium flux BTC fluorescence, at 10 µM, actives lie on both sides
Alpha-2C adrenergic receptor (Homo sapiens), sequence (P18825 whole entry, looked up): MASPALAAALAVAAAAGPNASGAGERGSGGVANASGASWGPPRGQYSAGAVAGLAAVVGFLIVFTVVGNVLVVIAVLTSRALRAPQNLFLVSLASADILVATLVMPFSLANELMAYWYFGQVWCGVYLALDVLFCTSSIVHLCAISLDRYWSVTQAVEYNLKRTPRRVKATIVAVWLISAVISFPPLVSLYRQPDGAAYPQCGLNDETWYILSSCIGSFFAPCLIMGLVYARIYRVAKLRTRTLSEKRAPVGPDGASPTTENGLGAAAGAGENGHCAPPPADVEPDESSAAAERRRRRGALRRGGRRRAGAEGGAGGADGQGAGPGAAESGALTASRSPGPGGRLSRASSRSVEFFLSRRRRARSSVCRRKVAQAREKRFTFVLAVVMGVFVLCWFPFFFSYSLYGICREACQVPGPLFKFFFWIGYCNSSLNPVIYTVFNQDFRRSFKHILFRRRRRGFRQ

[8] = inhibitors of larval lipid processing in zebrafish, primary screen, whole organism, PED6 fluorescence, gall bladder and intestine (AID 686;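 active means a full or partial loss of lipid-probe fluorescence in the fish gall bladder, intestine or both, judged by eye; inactive means no fluorescence loss, or compound toxic to the fish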;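 further: larvae 5 to 7 days old with five fish per well; signal comes from phospholipase A2 cleavage of quenched PED6 carried via bile; overnight exposure to compound and PED6 before scoring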); conditions: Zebrafish larvae PED6 lipid processing, fluorescence scoring; screened at 20 µM (by protocol)
Procedure, shortened: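 Also added: quenched phospholipase substrate PED6, 100 nM final, ingested by larvae; System: zebrafish larvae, 5-7 d; Quantity: 5 larvae per well; Compound: 20 µM single dose; Schedule: overnight compound and PED6 incubation; Read-out: visual per-well fluorescence inhibition score; Measured by: By-eye fluorescence microscopy; Medium: E3.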

[9] = inhibitors of Chlamydomonas gravitaxis, primary screen, whole organism, Chlamydomonas reinhardtii, WT vs cilia-less mutant, absorbance, 96-well (AID 463189;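 active means inhibition at or above 50% relative to wild type and mutant plate controls; inactive means inhibition below 50%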;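 further: 0% = wild type cc124 cells in DMSO and 100% = ciliumless bld1 mutant cells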); conditions: OD600 absorbance, 2 days, at 10 µM, stronger effect = higher value
[10] = measured here: cell density z-score
[11] = measured here: nuclear c-Myc green intensity z-score
[12] = measured here: nuclear pErk red intensity z-score, stronger effect = higher value

Row | SMILES | cell count [1] | inhibition [1] | inhibition [2] | nuclei count [2] | z-score [3, 10] | z-score [3, 11] | z-score [3, 12] | inhibition [4] | fluorescence slope [5] | NADPH fluorescence slope [6] | slope [7] | outcome [8] | inhibition [9]
1 | c1ccc2c(c1)NC(c1ccncc1)n1c-2nc2ccccc21 (stereo not drawn) | 301 | 5% (inactive) | -118% (inactive) | 108% | -1.27 | 1.48 | 0.784 | -2.91% (inactive) | -0.384 (inactive) | -5.4e-05 (inactive) | 0.00501 (inactive) | inactive | -2.42% (inactive)
2 | Cc1ccccc1-c1nn2c(-c3ccccc3)nnc2s1 | 590 | -20% (inactive) | -150% (inactive) | 149% | 0.229 | -1.66 | 0.142 | -2.47% (inactive) | -0.451 (inactive) | -6e-05 (inactive) | 0.00655 (inactive) | inactive | 92.9% (active)
3 | COC(=O)CN(c1cc(OC)ccc1OC)S(=O)(=O)c1ccc(OC)c(OC)c1 | 365 | -5% (inactive) | -37.1% (inactive) | 130% | -0.822 | 0.297 | -0.958 | -2.59% (inactive) | -0.417 (inactive) | -0.000193 (inactive) | 0.00438 (inactive) | inactive | -0.193% (inactive)
4 | Nc1ccc2c(c1)N1CCN=C1S2 | 646 | -9.1% (inactive) | -53.2% (inactive) | 169% | 1.6 | -0.44 | 0.246 | -0.159% (inactive) | -0.545 (inactive) | -9.2e-05 (inactive) | 0.00512 (inactive) | inactive | 24% (inactive)
5 | CC1(C)CN(O)CCN1O | 325 | -5.3% (inactive) | -130% (inactive) | 104% | -0.173 | -0.721 | -0.0914 | -10.1% (inactive) | -0.452 (inactive) | -1.8e-06 (inactive) | 0.00611 (inactive) | inactive | 12% (inactive)
6 | O=C(O)C1CC=CCC1C(=O)N1CCN(c2nc(-c3ccccc3)c3ccccc3n2)CC1 (stereo not drawn) | 373 | -16.9% (inactive) | -48.5% (inactive) | 165% | -1.19 | 1.08 | 0.0489 | -5.26% (inactive) | -0.305 (inactive) | -7.9e-05 (inactive) | 0.00497 (inactive) | inactive | 28.5% (inactive)
7 | COc1cc(C2CC(C(F)(F)F)n3ncc(C(=O)O)c3N2)cc(OC)c1OC (stereo not drawn) | 515 | -6.9% (inactive) | 18.3% (inactive) | 119% | -0.754 | 0.674 | 1.11 | -2.07% (inactive) | -0.517 (inactive) | -9.9e-05 (inactive) | 0.0046 (inactive) | inactive | -0.326% (inactive)
8 | CCOc1ccc(C2C(C(=O)c3ccc(C)o3)=C(O)C(=O)N2CCCN(CC)CC)cc1 (stereo not drawn) | 518 | -20.5% (inactive) | -72.6% (inactive) | 151% | 1.15 | -0.0565 | 0.452 | -2.47% (inactive) | -0.509 (inactive) | -3.9e-05 (inactive) | 0.00538 (inactive) | inactive | 0.749% (inactive)
9 | CCOC(=O)c1n[nH]c2ccccc12 | 354 | -6.3% (inactive) | -168% (inactive) | 110% | 0.791 | -0.274 | -1.01 | 6.04% (inactive) | -0.399 (inactive) | 1.6e-05 (inactive) | 0.00468 (inactive) | inactive | -13% (inactive)
10 | CCOC(=O)C1=C(CSc2nc3c(cc2C#N)CN(C)CC3)OC(N)=C(C#N)C1c1ccccc1 (stereo not drawn) | 616 | -8.1% (inactive) | 28.8% (inactive) | 169% | 1.95 | -0.602 | 0.371 | -5.62% (inactive) | -0.384 (inactive) | -4.7e-05 (inactive) | 0.00325 (inactive) | inactive | -1.09% (inactive)
11 | Cc1ccccc1NC(=O)NCCc1nc2ccccc2[nH]1 | 543 | 1.8% (inactive) | -92.3% (inactive) | 163% | -1.18 | -0.333 | 2.49 | -11% (inactive) | -0.474 (inactive) | -0.000294 (inactive) | 0.00493 (inactive) | inactive | -6.75% (inactive)
